The target in one test is T1, Myelin-associated glycoprotein (Homo sapiens) (UniProt P20916).
T1 sequence (whole entry): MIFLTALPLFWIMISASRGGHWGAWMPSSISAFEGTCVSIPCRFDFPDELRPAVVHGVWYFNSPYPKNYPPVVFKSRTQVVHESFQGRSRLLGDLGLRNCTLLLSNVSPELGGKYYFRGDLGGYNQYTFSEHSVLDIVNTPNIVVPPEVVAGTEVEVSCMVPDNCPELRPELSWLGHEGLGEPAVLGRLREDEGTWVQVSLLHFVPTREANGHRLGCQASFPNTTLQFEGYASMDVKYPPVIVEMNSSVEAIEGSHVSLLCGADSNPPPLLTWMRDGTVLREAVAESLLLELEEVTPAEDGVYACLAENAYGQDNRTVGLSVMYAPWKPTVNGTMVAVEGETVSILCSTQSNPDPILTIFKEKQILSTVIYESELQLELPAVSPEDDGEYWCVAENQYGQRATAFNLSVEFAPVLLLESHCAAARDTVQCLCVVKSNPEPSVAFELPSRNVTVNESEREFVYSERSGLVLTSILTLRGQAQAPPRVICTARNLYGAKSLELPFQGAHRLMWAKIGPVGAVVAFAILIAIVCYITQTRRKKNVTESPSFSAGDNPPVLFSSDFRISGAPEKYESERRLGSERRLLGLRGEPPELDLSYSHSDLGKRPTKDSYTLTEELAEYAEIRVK
Kind of test: Inhibition of MAG N-terminal three domains expressed in CHO cells at 20 mM.
The term inhibition denotes the change of the read-out against control, counted positive when it falls. Read a low inhibition as little suppression. Molecule `CC(=O)N[C@H]1[C@H]([C@@H](O)[C@H](O)CO)O[C@](OCc2ccccc2)(C(=O)O)C[C@@H]1O` gave an inhibition of under 50%.

The target in the next test is T1, Myelin-associated glycoprotein (Homo sapiens). Kind of test: Inhibition of MAG N-terminal three domains expressed in CHO cells relative to Gal-beta-(1-3)-GalNAc-OSE. Format: cell-based. The essentials:
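Fc-MAG_d1–3 fusion (N-terminal three MAG domains plus human IgG Fc) was expressed in CHO cells and protein A-agarose purified, then precomplexed with alkaline phosphatase-labelled anti-Fc antibody. It was added to plates with immobilized Neu5Ac plus inhibitor, incubated overnight at 4 °C, and washed. Bound protein was read as initial rate of fluorescein release from fluorescein diphosphate. IC50 was taken from at least eight concentrations.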
Take `COc1ccc(C(=O)NC[C@@H](O)[C@H](O)[C@@H]2O[C@@](OCc3ccccc3)(C(=O)O)C[C@H](O)[C@H]2NC(C)=O)cc1`: the Activity stood at 290. In turn, `CC(=O)N[C@H]1[C@H]([C@@H](O)[C@H](O)CNC(=O)c2ccc(C(F)(F)F)cc2)O[C@@](OCc2ccccc2)(C(=O)O)C[C@@H]1O` gave an Activity of 207. The same measure, in the same setting: then `CC(=O)N[C@H]1[C@@H]([C@H](O)[C@H](O)CNC(=O)c2ccccc2-c2ccccc2)O[C@@](OCc2ccccc2)(C(=O)O)C[C@@H]1O`, with 75.

With `CCCCCC(=O)NC[C@@H](O)[C@H](O)[C@@H]1O[C@@](OCc2ccccc2)(C(=O)O)C[C@H](O)[C@H]1NC(C)=O`, the Activity worked out at 12. In turn, `CC(=O)N[C@H]1[C@H]([C@@H](O)[C@H](O)CNC(=O)c2ccc(Cl)cc2Cl)O[C@@](OCc2ccccc2)(C(=O)O)C[C@@H]1O` gave an Activity of 35.

`CC(=O)N[C@H]1[C@H]([C@@H](O)[C@H](O)CNC(=O)c2ccc(Cl)cc2)O[C@@](OCc2ccccc2)(C(=O)O)C[C@@H]1O` gave an Activity of 1070.

The molecule `CCCCCCCCCC(=O)NC[C@@H](O)[C@H](O)[C@@H]1O[C@@](OCc2ccccc2)(C(=O)O)C[C@H](O)[C@H]1NC(C)=O` displayed an Activity of 12. On the same count and under the same terms, then `CCCC(=O)NC[C@@H](O)[C@H](O)[C@@H]1O[C@@](OCc2ccccc2)(C(=O)O)C[C@H](O)[C@H]1NC(C)=O`, with 8.6; and `CC(=O)N[C@H]1[C@H]([C@@H](O)[C@H](O)CNC(=O)c2ccc(Cl)c(Cl)c2)O[C@@](OCc2ccccc2)(C(=O)O)C[C@@H]1O`, with 690.

On to `CC(=O)N[C@H]1[C@H]([C@@H](O)[C@H](O)CNC(=O)c2cccc(Cl)c2)O[C@@](OCc2ccccc2)(C(=O)O)C[C@@H]1O`, for which the Activity was determined as 483. On the same count and under the same terms, then `CC(=O)N[C@H]1[C@H]([C@@H](O)[C@H](O)COCc2ccccc2)O[C@@](OCc2ccccc2)(C(=O)O)C[C@@H]1O`, with 2.8; and `CC(=O)N[C@H]1[C@H]([C@@H](O)[C@H](O)CNC(=O)c2ccc([N+](=O)[O-])cc2)O[C@@](OCc2ccccc2)(C(=O)O)C[C@@H]1O`, with 414; and `CC(=O)N[C@H]1[C@H]([C@@H](O)[C@H](O)CO)O[C@@](OCc2ccccc2)(C(=O)O)C[C@@H]1O`, with 0.62. Same read-out and setting: then `CC(=O)N[C@H]1[C@@H]([C@H](O)[C@H](O)CNC(=O)c2ccc(-c3ccccc3)cc2)O[C@@](OCc2ccccc2)(C(=O)O)C[C@@H]1O`, with 191. The same measure, in the same setting: then `CC(=O)N[C@H]1[C@H]([C@@H](O)[C@H](O)CNC(=O)c2ccccc2)O[C@@](OCc2ccccc2)(C(=O)O)C[C@@H]1O`, with 690; and `CC(=O)N[C@H]1[C@H]([C@@H](O)[C@H](O)CNC(=O)c2cc(=O)[nH]c(=O)[nH]2)O[C@@](OCc2ccccc2)(C(=O)O)C[C@@H]1O`, with 6.7; and `CC(=O)N[C@@H]1[C@@H]([C@@H](O)[C@H](O)CNC(=O)c2ccc(C)cc2)O[C@@](OCc2ccccc2)(C(=O)O)C[C@@H]1O`, with 806.

For the molecule `CC(=O)N[C@H]1[C@H]([C@@H](O)[C@H](O)CN=[N+]=[N-])O[C@@](OCc2ccccc2)(C(=O)O)C[C@@H]1O`, the Activity was 0.05.

Values taken from ChEMBL document CHEMBL1139993, “Synthesis of sialic acid derivatives as ligands for the myelin-associated glycoprotein (MAG)” (Bioorg Med Chem, 2007).
